# Tests used:
# Cannabinoid receptor 1 = Cannabinoid receptor 1 (Rattus norvegicus, UniProt P20272); experiment: Displacement of [3H]CP-55940 from CB1 receptor in Sprague-Dawley rat brain membrane; type: cell membranes
# Cannabinoid receptor 2 [1] = biological target: T1, Cannabinoid receptor 2 (Homo sapiens, UniProt P34972); experiment: Displacement of [3H]CP-55940 from human cloned CB2 receptor
# [2] = Selectivity for human cloned CB2 receptor over Sprague Dawley rat brain membrane CB1 receptor
# Cannabinoid receptor 2 [3] = biological target: T1, Cannabinoid receptor 2; settings: CHO, 3 uM
# Cannabinoid receptor 2 [4] = biological target: T1, Cannabinoid receptor 2; experiment: Agonist activity at human CB2 receptor expressed in CHO cells by [35S]GTP-gamma-S binding assay relative to CP-55940; type: functional, cell-based
# Summary of the method: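 Same hCB2-CHO membrane [35S]GTPγS assay (10 µM GDP, 0.1 nM radioligand, 1.5 h, 30 °C). Net stimulation at each concentration was expressed as percent of that given by 3 µM CP-55,940, run as an internal standard in each experiment. Emax came from nonlinear regression of the concentration-effect curves, mean ± SEM of 3-6 experiments in triplicate.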
# Cannabinoid receptor 2 [5] = biological target: T1, Cannabinoid receptor 2; experiment: Agonist activity at human CB2 receptor expressed in CHO cells by [35S]GTP-gamma-S binding assay; type: functional, cell-based
# Summary of the method: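 [35S]GTPγS binding on membranes of CHO cells stably expressing human CB2. 10 µg membrane protein was incubated 1.5 h at 30 °C in 50 mM Tris-HCl pH 7.4, 3 mM MgCl2, 0.2 mM EGTA, 100 mM NaCl, with 10 µM GDP, 0.1 nM [35S]GTPγS, 0.1% BSA and agonist over a concentration range. Nonspecific binding was set with 20 µM GTPγS. Filtration was followed by scintillation counting. EC50 came from nonlinear regression, 3-6 experiments in triplicate.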
# T1 sequence (P34972 whole entry): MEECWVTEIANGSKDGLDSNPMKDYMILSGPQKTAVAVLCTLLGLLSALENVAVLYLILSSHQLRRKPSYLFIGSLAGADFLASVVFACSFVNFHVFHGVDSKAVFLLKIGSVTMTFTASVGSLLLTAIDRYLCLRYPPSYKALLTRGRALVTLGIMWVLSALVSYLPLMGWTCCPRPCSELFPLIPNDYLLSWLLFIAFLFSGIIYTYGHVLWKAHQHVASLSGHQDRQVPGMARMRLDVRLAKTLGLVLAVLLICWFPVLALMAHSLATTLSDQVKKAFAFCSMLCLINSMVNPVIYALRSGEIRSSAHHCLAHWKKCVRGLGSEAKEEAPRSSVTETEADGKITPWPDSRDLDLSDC
# Cannabinoid receptor 1, sequence (P20272 whole entry): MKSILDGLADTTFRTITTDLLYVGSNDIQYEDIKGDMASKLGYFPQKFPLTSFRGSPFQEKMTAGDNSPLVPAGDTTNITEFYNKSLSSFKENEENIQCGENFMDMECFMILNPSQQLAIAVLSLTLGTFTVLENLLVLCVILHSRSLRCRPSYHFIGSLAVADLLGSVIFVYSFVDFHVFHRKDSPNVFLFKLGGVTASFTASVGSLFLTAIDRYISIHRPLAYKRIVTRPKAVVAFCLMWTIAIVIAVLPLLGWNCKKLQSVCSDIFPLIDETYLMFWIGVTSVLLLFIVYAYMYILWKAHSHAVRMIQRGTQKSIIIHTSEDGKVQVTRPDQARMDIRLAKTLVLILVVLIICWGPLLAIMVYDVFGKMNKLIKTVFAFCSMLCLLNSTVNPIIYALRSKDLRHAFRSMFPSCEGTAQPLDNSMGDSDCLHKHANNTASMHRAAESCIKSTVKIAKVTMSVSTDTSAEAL
SMILES,Ki (Cannabinoid receptor 1) [µM],Ki (Cannabinoid receptor 2 [1]) [µM],Ratio Ki [2],Emax (Cannabinoid receptor 2 [3]) [%],Emax (Cannabinoid receptor 2 [4]) [%],EC50 (Cannabinoid receptor 2 [5]) [µM]
CCCCCCC(C)(C)c1ccc([C@H]2CCC[C@@H](O)C2)c(O)c1,0.0022,–,–,–,–,–
CCCCCCCC(C)(C)c1ccc([C@@H]2CCC[C@@H](O)C2)cc1,0.193,0.154,1.3,–,–,–
CCCCCCC(C)(C)c1ccc([C@@H]2C[C@H](O)CC[C@H]2CCCO)c(O)c1,–,–,–,85,–,–
CCC(C)(C)c1ccc([C@H]2CCC[C@@H](O)C2)cc1 (relative stereo),> 10,3.97,> 2.5,–,–,–
CC(C)(C)c1ccc([C@H]2CCC[C@@H](O)C2)cc1 (relative stereo),> 10,> 10,–,–,–,–
CCCCCCCCC(C)(C)c1ccc([C@@H]2C[C@H](O)CC[C@H]2CCCO)cc1 (relative stereo),0.566,0.421,1.3,–,–,–
CCCCCCCC(C)(C)c1ccc([C@@H]2C[C@H](O)CC[C@H]2CCCO)cc1 (relative stereo),0.266,0.173,1.5,–,–,–
CCCC(C)(C)c1ccc([C@@H]2CCC[C@@H](O)C2)cc1 (relative stereo),8.63,1.51,5.7,–,–,–
CCCCCCC(C)(C)c1ccc([C@@H]2CCC[C@@H](O)C2)cc1 (relative stereo),0.645,0.178,3.6,–,–,–
CCCCCC(C)(C)c1ccc([C@@H]2C[C@H](O)CC[C@H]2CCCO)cc1 (relative stereo),0.308,0.221,1.4,–,–,–
CCCC(C)(C)c1ccc([C@@H]2C[C@H](O)CC[C@H]2CCCO)cc1 (relative stereo),3.8,1.78,2.1,–,–,–
CCCCC(C)(C)c1ccc([C@@H]2CCC[C@@H](O)C2)cc1 (relative stereo),1.73,0.546,3.2,–,–,–
CCCCCC(C)(C)c1ccc([C@@H]2CCC[C@@H](O)C2)cc1 (relative stereo),1.03,0.215,4.8,–,66,0.0396
CCCCCCCC(C)(C)c1ccc([C@H]2CCC[C@@H](O)C2)cc1 (relative stereo),0.786,0.672,1.2,–,–,–
CCCCCCCCC(C)(C)c1ccc([C@H]2CCC[C@@H](O)C2)cc1 (relative stereo),1.71,1.12,1.5,–,–,–
CC(C)(C)c1ccc([C@@H]2CCC[C@@H](O)C2)cc1 (relative stereo),> 10,> 10,–,–,–,–
CCCCCC(C)(C)c1ccc([C@H]2CCC[C@@H](O)C2)cc1 (relative stereo),2.11,0.46,4.6,–,–,–
CCCCCCC(C)(C)c1ccc([C@H]2CCC[C@@H](O)C2)cc1 (relative stereo),2.95,0.231,13,–,–,–
CCCCC(C)(C)c1ccc([C@H]2CCC[C@@H](O)C2)cc1 (relative stereo),> 10,0.639,> 16,–,–,–
CC(C)(C)c1ccc([C@@H]2C[C@H](O)CC[C@H]2CCCO)cc1 (relative stereo),> 10,> 10,–,–,–,–
CCC(C)(C)c1ccc([C@@H]2C[C@H](O)CC[C@H]2CCCO)cc1 (relative stereo),> 10,1.36,> 7.3,–,–,–
CCCCC(C)(C)c1ccc([C@@H]2C[C@H](O)CC[C@H]2CCCO)cc1 (relative stereo),0.579,0.7,0.8,–,–,–
CCCCCCCCC(C)(C)c1ccc([C@@H]2CCC[C@@H](O)C2)cc1 (relative stereo),0.749,1.08,0.7,–,–,–
CCC(C)(C)c1ccc([C@@H]2CCC[C@@H](O)C2)cc1 (relative stereo),> 10,3.76,> 2.7,–,–,–
CCCC(C)(C)c1ccc([C@H]2CCC[C@@H](O)C2)cc1 (relative stereo),> 10,2.06,> 4.9,–,–,–
CCCCCCC(C)(C)c1ccc([C@@H]2C[C@H](O)CC[C@H]2CCCO)cc1 (relative stereo),0.547,0.238,2.3,–,–,–
